Test results: ChEMBL document CHEMBL4130600, “Keikipukalides, Furanocembrane Diterpenes from the Antarctic Deep Sea Octocoral Plumarella delicatissima” (J Nat Prod, 2018)
Active and inactive are the calls of the source. The rule behind the calls is not given here.

Columns and labels:
[1] = system: Clostridioides difficile; assay: Antibacterial activity against Clostridium difficile; format: functional, organism-based
[2] = system: Klebsiella pneumoniae; assay: Antibacterial activity against drug-resistant Klebsiella pneumoniae; format: functional, organism-based
[3] = system: Enterococcus faecium; assay: Antibacterial activity against drug-resistant Enterococcus faecium; format: functional, organism-based
[4] = system: A549; assay: Cytotoxicity against human A549 cells after 72 hrs by CellTiter 96 AQueous one solution cell proliferation assay; format: cell-based; details: A549, 72 h
Method in brief: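 A549 cells seeded at 1440 cells/well in F12K with 10% FBS and 1% penicillin–streptomycin, with compounds in doubling dilutions from 50 μg/mL final. Incubated 72 h at 37 °C, 5% CO2. MTS added 4 h before the end, OD read at 490 nm. Controls were cells with media and media alone.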

[5] = system: Staphylococcus aureus; assay: Antibacterial activity against drug-resistant Staphylococcus aureus; format: functional, organism-based
[6] = system: Pseudomonas aeruginosa; assay: Antibacterial activity against drug-resistant Pseudomonas aeruginosa; format: functional, organism-based
[7] = system: Leishmania donovani; assay: Antileishmanial activity against Leishmania donovani MHOM/SD/75/1246/130 axenic amastigotes infected in mouse J774A.1 cells after 72 hrs by Draq5 staining based assay; format: functional, organism-based; details: MHOM/SD/75/1246/130, J774.A1, 72 h
Method in brief: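 Amastigotes grown axenically at 37 °C in RPMI 1640, pH 5.5, with Hepes, MES, hemin, xanthine, Tween-80 and 20% heat-inactivated FBS. Parasites added 10:1 to 2000 J774A.1 macrophages per well, 24 h at 37 °C, 5% CO2, then extracellular parasites washed off. Compounds from 10 μg/mL, 1:2 serial dilution, 72 h. Fixed in 2% paraformaldehyde, Draq5 stain, imaged; amastigotes per 500 macrophages counted for IC50.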

[8] = system: Enterobacter; assay: Antibacterial activity against drug-resistant Enterobacter; format: functional, organism-based
[9] = system: Acinetobacter baumannii; assay: Antibacterial activity against drug-resistant Acinetobacter baumannii; format: functional, organism-based
[10] = system: Naegleria fowleri; assay: […] activity against Naegleria fowleri; format: functional, organism-based

Structure (SMILES)	Activity [1]	Activity [2]	Activity [3]	IC50 [4]	Activity [5]	Activity [6]	IC50 [7]	Activity [8]	Activity [9]	Activity [10]
C=C(C)[C@H]1CC2=C(C=O)C=C(O2)[C@H]2O[C@]2(C)C[C@H]2C=C(C(=O)O2)[C@@H](OC(C)=O)C1	inactive	inactive	inactive	> 50 µM	inactive	inactive	8.8 µM	inactive	inactive	inactive
C=C(C)[C@@H]1CCC2=C[C@H](C[C@@]3(C)O[C@@H]3C3=CC(C=O)=C(C1)O3)OC2=O	inactive	inactive	inactive	> 50 µM	inactive	inactive	1.9 µM	inactive	inactive	inactive
C=C(C)[C@@H]1C/C=C2\C(=O)O[C@@H](C[C@@]3(C)O[C@@H]3C3=CC(C=O)=C(C1)O3)[C@@H]2OC(C)=O	inactive	inactive	inactive	> 50 µM	inactive	inactive	8.8 µM	inactive	inactive	inactive
C=C(C)[C@H]1CC2=C(C=O)C=C(O2)[C@H]2O[C@]2(C)C[C@@H]2OC(=O)/C(=C\[C@H]1OC(C)=O)[C@H]2OC(C)=O	inactive	inactive	inactive	> 50 µM	inactive	inactive	8.5 µM	inactive	inactive	inactive
C=C(C)[C@@H]1/C=C/[C@]23O[C@H]2[C@H](C[C@@]2(C)O[C@@H]2C2=CC(C=O)=C(C1)O2)OC3=O	inactive	inactive	inactive	> 50 µM	inactive	inactive	> 28 µM	inactive	inactive	inactive
C=C(C)[C@@H]1/C=C/[C@]23O[C@H]2[C@H](C[C@](C)(O)[C@@H](OC(C)=O)C2=CC(C=O)=C(C1)O2)OC3=O	inactive	inactive	inactive	> 50 µM	inactive	inactive	12 µM	inactive	inactive	inactive
CCCCCCCCCCCCCCCCOP(=O)([O-])OCC[N+](C)(C)C [MILTEFOSINE]							6.2 µM			
C=C(C)[C@@H]1CC(=O)[C@H]2[C@H](C1)[C@@H]1C(=O)O[C@@H]3C[C@]4(C)O[C@H]2C(=O)[C@@H]4[C@H]13	inactive	inactive	inactive	> 50 µM	inactive	inactive	4.4 µM	inactive	inactive	inactive
